The values that follow come from ChEMBL document CHEMBL1142458, “Computational structure-activity relationship analysis of non-peptide inducers of macrophage tumor necrosis factor-alpha production” (Bioorg Med Chem, 2008).

Activity calls are given as the source filed them. No rule for the calls is given here.

In data set [1] the test system is J774.A1. Kind of data set: Stimulation of TNFalpha production in mouse J774.A1 cells at 50 uM after 24 hrs by ELISA relative to untreated control. In kind it is functional. In a few lines:
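Murine J774.A1 macrophages grown in DMEM with 10% heat-inactivated FBS and 10 mM HEPES at 37°C under 5% CO2, detached by scraping. Plated at 2×10^5 cells/well in medium with 3% FBS and exposed 24 hr to compound, DMSO vehicle or LPS. Supernatant TNF-α measured by murine ELISA against a standard curve. Reported as fold-increase over DMSO control.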
A general note: In an ELISA, binding on a coated surface is turned into a signal by an enzyme label.

In data set [2] the test system is J774.A1. Kind of data set: Cytotoxicity against mouse J774.A1 cells assessed as effect on cell viability at <=50 uM after 24 hrs. As to conditions: j774.a1, 24 h. In kind it is cell-based.

In the case of `O=C(N/N=C/c1ccc(-c2cccc(C(F)(F)F)c2)o1)c1ccc(Br)cc1`, in the data set with J774.A1 [1], the result was inactive.
The same measure, in the same setting: as for `O=C(N/N=C/c1c(O)ccc2ccccc12)c1ccc2c(c1)OCO2`, the entry is “inactive”.
In the case of `O=C(N/N=C/c1ccc(Br)o1)c1ccccc1`, in the data set on J774.A1 [1], the outcome was inactive.
Regarding `O=C(N/N=C/c1ccc(-c2cc(Cl)c(Cl)cc2Cl)o1)c1cccnc1`, in the data set on J774.A1 [1], the outcome was inactive. In the data set with J774.A1 [2], the Activity result was “Non-toxic”.
In the case of `O=C(N/N=C/c1ccco1)c1ccc(Cl)cc1Cl`, the outcome in the data set on J774.A1 [1] was inactive.
With `O=C(N/N=C/c1ccc([N+](=O)[O-])o1)c1cc([N+](=O)[O-])cc([N+](=O)[O-])c1O`, the result with J774.A1 [1] was inactive.
`O=C(N/N=C/c1ccc(-c2cccc(Br)c2)o1)c1ccccn1`: in the data set on J774.A1 [1], the outcome was inactive. The Activity entry in the data set with J774.A1 [2] was “Non-toxic”.
Turning to `COc1ccc(-c2ccc(/C=N/NC(=O)c3ccc([N+](=O)[O-])cc3)o2)cc1Cl`, the outcome in the data set on J774.A1 [1] was inactive.
`Cc1cc(C)n(Cc2ccc(C(=O)N/N=C/c3ccco3)cc2)n1`: the outcome in the data set on J774.A1 [1] was inactive.
In the case of `O=C(N/N=C/c1ccc(-c2ccc(Cl)cc2Cl)o1)c1ccccc1[N+](=O)[O-]`, in the data set with J774.A1 [1], the outcome was inactive.
In the case of `CCc1ccc(C(=O)N/N=C/c2ccc(-c3ccc(C)c(Cl)c3)o2)nc1`, in the data set with J774.A1 [1], the result was inactive. In the data set on J774.A1 [2], the Activity entry is reported as “Non-toxic”.
With `CC(C)N1C(=O)/C(=N\NC(=O)c2ccc3c(c2)OCO3)c2ccccc21`, the result with J774.A1 [1] was inactive.
For `O=C(N/N=C/c1cc(Br)c(Br)o1)c1ccc2c(c1)OCO2`, in the data set on J774.A1 [1], the “fold change (FC)” value was <5.
As to `O=C(N/N=C/c1ccc(-c2ccc([N+](=O)[O-])cc2Cl)o1)c1ccc2c(c1)OCO2`, the “fold change (FC)” value in the data set on J774.A1 [1] is recorded as 35.
For `Cc1ccc(C(=O)N/N=C/c2ccc(-c3cccc(Cl)c3)o2)cn1`, in the data set on J774.A1 [1], the result was inactive. The Activity result with J774.A1 [2] is reported as “Non-toxic”.
In the case of `CCN1C(=O)/C(=N\NC(=O)c2ccc3c(c2)OCO3)c2ccccc21`, in the data set with J774.A1 [1], the outcome was inactive.
Still for that read-out and setting: to `O=C(N/N=C/c1cc(Br)c(Br)o1)c1ccc2c(c1)OCCO2` belongs “inactive”.
Take `Cc1ccc(C(=O)N/N=C/c2ccc(-c3ccc(C)c(Cl)c3)o2)cn1`: the “fold change (FC)” value in the data set on J774.A1 [1] was determined as 21. Moreover, the Activity entry in the data set with J774.A1 [2] is on record as “Non-toxic”.
For `O=C(O)COc1ccccc1/C=N/NC(=O)c1ccc2c(c1)OCO2`, the outcome with J774.A1 [1] was inactive.
On to `CN(C)c1ccc(/C=N\NC(=O)c2ccc([N+](=O)[O-])cc2)cc1`, for which the “fold change (FC)” value with J774.A1 [1] is on record as 25.
`CC(C)(C)c1ccc(C(=O)N/N=C/c2ccc(-c3ccc([N+](=O)[O-])cc3)o2)cc1`: the outcome with J774.A1 [1] was inactive.
On to `Cc1ccc(C(=O)N/N=C/c2ccc(-c3ccc(Cl)cc3)o2)cn1`, for which the outcome with J774.A1 [1] was inactive. Also, the Activity result with J774.A1 [2] was “Non-toxic”.
Take `O=C(N/N=C/c1ccc(-c2ccc(Cl)c(Cl)c2)o1)c1ccc2c(c1)OCO2`: the “fold change (FC)” value in the data set with J774.A1 [1] is recorded as <5.
In the case of `CN(C)c1ccc(/C=N/NC(=O)c2ccc3c(c2)OCO3)cc1`, the outcome with J774.A1 [1] was inactive.
For `O=C(N/N=C/c1ccc(-c2ccc([N+](=O)[O-])cc2)o1)c1cccc(O)c1`, the result in the data set on J774.A1 [1] was inactive.
For the compound `O=C(N/N=C/c1ccc(-c2ccc(Cl)cc2)o1)c1cncc(Br)c1`, in the data set on J774.A1 [1], the “fold change (FC)” value came out at 25. The Activity entry in the data set with J774.A1 [2] was “Non-toxic”.
With `O=C(N/N=C/c1ccc(-c2ccc(Cl)cc2)o1)c1ccncc1`, the result in the data set with J774.A1 [1] was inactive. Moreover, the Activity entry in the data set with J774.A1 [2] is recorded as “Non-toxic”.
For the compound `COc1cc(/C=N\NC(=O)c2cccc(C)c2O)ccc1OCc1ccccc1`, the outcome with J774.A1 [1] was inactive.
Take `Cc1ccc(C(=O)N/N=C/c2ccc(-c3cccc(Cl)c3Cl)o2)cn1`: the result with J774.A1 [1] was inactive. Also, in the data set on J774.A1 [2], the Activity entry was “Non-toxic”.
Take `CCOc1ncccc1C(=O)N/N=C/c1ccc([N+](=O)[O-])o1`: the outcome in the data set with J774.A1 [1] was inactive.
For `COc1cc(/C=N\NC(=O)c2ccc3c(c2)OCO3)ccc1OC(=O)c1ccco1`, in the data set with J774.A1 [1], the result was inactive.
With `Cc1ccc(-c2ccc(/C=N/NC(=O)c3cccnc3)o2)cc1Cl`, the “fold change (FC)” value in the data set with J774.A1 [1] was 60. Further, the Activity entry with J774.A1 [2] is listed as “Non-toxic”.
As to `COc1cc(Br)ccc1C(=O)N/N=C/c1ccco1`, the outcome with J774.A1 [1] was inactive.
On to `O=C(N/N=C/c1ccc(-c2cccc(C(F)(F)F)c2)o1)c1cc(I)ccc1Cl`, for which the “fold change (FC)” value in the data set on J774.A1 [1] is given as <5.
As for `Cc1ccc(-c2ccc(/C=N/NC(=O)c3ccncc3)o2)cc1Cl`, the “fold change (FC)” value in the data set on J774.A1 [1] was 50. Also, the Activity entry with J774.A1 [2] is recorded as “Non-toxic”.
For `O=C(N/N=C/c1ccc(-c2cccc(Cl)c2)o1)c1ccc([N+](=O)[O-])cc1`, the result in the data set with J774.A1 [1] was inactive.
On to `O=C(N/N=C/c1cc(/N=N\c2cccc(C(F)(F)F)c2)ccc1O)c1ccc2c(c1)OCO2`, for which, in the data set on J774.A1 [1], the outcome was inactive.
On to `C/C(=N\NC(=O)c1ccc2c(c1)OCO2)c1cccc([N+](=O)[O-])c1`, for which the outcome in the data set with J774.A1 [1] was inactive.
`Cc1ccc(C(=O)N/N=C/c2ccc(-c3cc(Cl)ccc3Cl)o2)cn1`: in the data set with J774.A1 [1], the outcome was inactive. Also, the Activity result in the data set with J774.A1 [2] is given as “Non-toxic”.
Consider `O=C(N/N=C/c1ccc(-c2ccc(O)c(C(=O)O)c2)o1)c1cccnc1`, for which, in the data set on J774.A1 [1], the outcome was inactive.
In the case of `O=C(N/N=C/c1ccc(-c2cccc(Cl)c2Cl)o1)c1cccnc1`, in the data set with J774.A1 [1], the result was inactive. Also, in the data set on J774.A1 [2], the Activity result is “Non-toxic”.
As to `O=C(N/N=C/c1ccc(-c2ccc(Cl)c(Cl)c2)o1)c1ccccc1O`, the result in the data set with J774.A1 [1] was inactive.
For the compound `CCOc1cc(/C=N\NC(=O)c2ccc3c(c2)OCO3)ccc1OC(=O)c1ccc(Br)cc1`, the “fold change (FC)” value in the data set with J774.A1 [1] is reported as <5.
As for `COc1ccc(/C=N/NC(=O)c2ccc3c(c2)OCO3)c(OC)c1`, the result in the data set on J774.A1 [1] was inactive.
In the case of `O=C(N/N=C/c1ccc(-c2cc(Cl)ccc2Cl)o1)c1ccc([N+](=O)[O-])cc1`, the “fold change (FC)” value in the data set with J774.A1 [1] is <5.
In the case of `O=C(N/N=C/c1ccc(-c2cccc(Cl)c2)o1)c1cccnc1`, the “fold change (FC)” value in the data set with J774.A1 [1] was 17. Besides, in the data set with J774.A1 [2], the Activity entry is on record as “Non-toxic”.
`O=C(N/N=C/c1ccco1)c1cccc(F)c1`: the result in the data set with J774.A1 [1] was inactive.
As for `O=C(N/N=C/c1ccc(I)o1)c1ccccc1F`, in the data set with J774.A1 [1], the result was inactive.
Still for that read-out and setting: as for `COc1ccc(C(=O)N/N=C\c2ccc(N(C)C)cc2)cc1`, the entry is “inactive”.
Consider `O=C(N/N=C/c1ccc(-c2ccc(Cl)cc2)o1)c1cccnc1`, for which the “fold change (FC)” value with J774.A1 [1] is recorded as 15. In addition, the Activity entry in the data set with J774.A1 [2] is reported as “Non-toxic”.
With `O=C(N/N=C/c1cc(Br)cc(Br)c1OC(=O)c1ccccc1)c1ccc2c(c1)OCO2`, the “fold change (FC)” value in the data set on J774.A1 [1] is on record as <5.
As for `O=C(N/N=C/c1ccc(-c2cccc(C(F)(F)F)c2)o1)c1ccc([N+](=O)[O-])cc1`, the “fold change (FC)” value with J774.A1 [1] is on record as <5.
As for `O=C(N/N=C/c1ccc(-c2ccc(Cl)cc2Cl)o1)c1cncc(Br)c1`, the outcome in the data set with J774.A1 [1] was inactive. In the data set with J774.A1 [2], the Activity result is listed as “Non-toxic”.
As to `CN(C)c1ccc(/C=N\NC(=O)c2ccccc2O)cc1`, in the data set on J774.A1 [1], the result was inactive.
For the compound `O=C(N/N=C/c1ccc(-c2cccc(Br)c2)o1)c1cccnc1`, in the data set on J774.A1 [1], the “fold change (FC)” value was determined as 50.
On to `COc1ccc(/C(C)=N/NC(=O)c2ccc3c(c2)OCCO3)cc1[N+](=O)[O-]`, for which the outcome in the data set with J774.A1 [1] was inactive.
Turning to `Cc1ccc(C(=O)N/N=C/c2ccc(-c3cccc(C(F)(F)F)c3)o2)cn1`, the “fold change (FC)” value in the data set with J774.A1 [1] was <5.
In the case of `O=C(N/N=C/c1ccc(-c2ccc(Cl)c(Cl)c2)o1)c1ccncc1`, the result in the data set with J774.A1 [1] was inactive. Besides, in the data set on J774.A1 [2], the Activity result is reported as “Non-toxic”.
In the case of `O=C(N/N=C/c1cc(Br)cc(I)c1O)c1ccc2c(c1)OCCO2`, in the data set with J774.A1 [1], the result was inactive.
`O=C(N/N=C/c1ccco1)c1ccccc1`: in the data set on J774.A1 [1], the result was inactive.
Regarding `COc1ccccc1OCc1ccc(C(=O)N/N=C/c2ccco2)cc1`, the result in the data set with J774.A1 [1] was inactive.
The same measure, in the same setting: to `COc1ccc(C(=O)N/N=C/c2ccc(-c3ccc(Cl)c(C(=O)O)c3)o2)cc1` belongs “inactive”; to `O=C(N/N=C/c1ccc([N+](=O)[O-])o1)c1ccc(O)cc1O`, “inactive”; to `COc1ccc(Br)cc1C(=O)N/N=C/c1ccc(C)o1`, “inactive”.
Turning to `O=C(N/N=C/c1cc(/N=N\c2cccc3ccccc23)ccc1O)c1ccc2c(c1)OCO2`, the result in the data set on J774.A1 [1] was inactive.
The same measure, in the same setting: as for `COc1ccc(Cl)cc1/C=N/NC(=O)c1ccc2c(c1)OCCO2`, the entry is “inactive”; as for `O=C(/C=C/c1ccco1)Oc1cccc(/C=N/NC(=O)c2ccc3c(c2)OCO3)c1`, “inactive”.
On to `O=C(N/N=C/c1ccc(-c2cccc(C(F)(F)F)c2)o1)c1ccc(F)cc1`, for which the “fold change (FC)” value in the data set on J774.A1 [1] was 35.
`O=C(N/N=C/c1ccc(-c2ccc(Cl)c([N+](=O)[O-])c2)o1)c1ccc2c(c1)OCO2`: the result in the data set on J774.A1 [1] was inactive.
Consider `CN(C)c1ccc(/C=N\NC(=O)c2cccc(F)c2)cc1`, for which the result in the data set with J774.A1 [1] was inactive.
Regarding `Cc1ccc(C(=O)N/N=C/c2ccc(C)o2)cc1`, the result with J774.A1 [1] was inactive.
The same measure, in the same setting: as for `O=C(N/N=C/c1ccco1)c1cccnc1`, the entry is “inactive”.
Regarding `O=C(N/N=C/c1ccc(-c2ccccc2Cl)o1)c1ccc(Cl)cc1Cl`, in the data set on J774.A1 [1], the “fold change (FC)” value was <5.
Turning to `Cc1ccc(C(=O)N/N=C/c2ccc(-c3cc(Cl)c(Cl)cc3Cl)o2)cn1`, the “fold change (FC)” value in the data set on J774.A1 [1] is given as <5.
As to `O=C(N/N=C/c1ccc(-c2cccc(Cl)c2Cl)o1)c1ccccc1`, the “fold change (FC)” value in the data set on J774.A1 [1] is recorded as 8.
Turning to `O=C(/C=C\c1ccco1)Oc1ccc(/C=N\NC(=O)c2ccc3c(c2)OCO3)cc1`, in the data set with J774.A1 [1], the result was inactive.
Take `COc1cc(/C=N\NC(=O)c2ccc3c(c2)OCO3)ccc1OCc1ccccc1`: the “fold change (FC)” value with J774.A1 [1] is reported as 7.
In the case of `O=C(N/N=C1\C(=O)N(Cc2cccc3ccccc23)c2ccccc21)c1ccc2c(c1)OCO2`, the outcome in the data set with J774.A1 [1] was inactive.
As for `O=C(N/N=C/c1ccco1)c1ccc(Br)cc1O`, the result in the data set with J774.A1 [1] was inactive.
